MrgX1 ag: human MrgX1 receptor agonism, primary screen. Q96LB2. MrgX1-HEK293 cells, Fluo-4 calcium fluorescence, agonist mode; stronger effect = higher value. B-score at 10 µM. actives 0.44% (n = 310,000). AID 588627;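 active means calcium response B-score plate-corrected fluorescence ratio at least 3 library SD, with starting fluorescence B-score inside 5 SD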
Target sequence (Q96LB2 whole entry, looked up): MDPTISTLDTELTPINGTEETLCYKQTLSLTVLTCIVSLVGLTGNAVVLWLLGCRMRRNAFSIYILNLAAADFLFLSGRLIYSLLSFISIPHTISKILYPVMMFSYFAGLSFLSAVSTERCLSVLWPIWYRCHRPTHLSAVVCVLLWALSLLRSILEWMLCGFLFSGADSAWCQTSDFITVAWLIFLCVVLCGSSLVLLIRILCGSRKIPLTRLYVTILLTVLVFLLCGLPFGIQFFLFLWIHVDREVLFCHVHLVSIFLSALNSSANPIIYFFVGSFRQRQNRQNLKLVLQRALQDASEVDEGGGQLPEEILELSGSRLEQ
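times = overnight plating, then 30 min 37 °C plus 30 min room-temperature dye loading | assay system = stable human MrgX1 HEK293 cell line | input = fifteen thousand cells per well | signal = kinetic calcium dye fluorescence, Fluo-4 NW | dosing = compound delivered in addition one of three | read-out = B-scored fluorescence response ratio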
MrgX1 allo act: human MrgX1 positive allosteric modulation, primary screen. MrgX1-HEK293, Fluo-4 calcium flux, FDSS; stronger effect = higher value. B-score at 10 µM. actives 0.63% (n = 310,000);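 active means plate-corrected calcium response at least 3 library SD above typical, normal starting fluorescence, not activating the receptor alone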;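 further: compound read alongside a low EC10 to EC30 dose of BAM8-22 agonist; peak minus trough fluorescence over baseline measured at the second addition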
MrgX1 antagonist: antagonists of human MrgX1 receptor | Q96LB2 | MRGX1-HEK293 calcium flux, Fluo-4, BAM8-22 antagonism; stronger effect = lower value | B-score at 10 µM | actives 1.3% (n = 310,000) | AID 588676;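 active means calcium-response B-score plate-corrected more than 3 library SD below zero, starting fluorescence within 5 deviations, no agonist response on first addition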;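 further: peak minus trough fluorescence over baseline after final BAM8-22 challenge near maximal dose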
RGS4 inh: human RGS4 inhibition; HEK293 M3R/RGS4 inducible, Fluo-4 calcium flux; stronger effect = higher value; triggered by carbachol at its EC20; B-score at 10 µM; actives 0.45% (n = 310,000);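 active means B-score, a plate-corrected calcium signal, over three deviations above library mean, with baseline fluorescence within five deviations of library mean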;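 further: RGS4 expression induced by doxycycline in cells with stable M3 receptor; B-score is computed from the integrated fluorescence ratio over baseline after carbachol; higher B-score means a larger calcium signal and so more RGS4 inhibition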
Target sequence (P49798 whole entry, looked up): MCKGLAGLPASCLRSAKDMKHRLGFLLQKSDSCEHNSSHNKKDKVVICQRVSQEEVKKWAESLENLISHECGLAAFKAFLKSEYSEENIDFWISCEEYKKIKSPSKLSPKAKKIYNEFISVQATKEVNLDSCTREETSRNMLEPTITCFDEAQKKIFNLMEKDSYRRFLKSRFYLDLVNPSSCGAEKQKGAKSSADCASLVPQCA
RGS4 act: RGS4 potentiation or activation | AID 463111 | HEK293 M3R/inducible RGS4, carbachol calcium flux Fluo4; stronger effect = lower value | B-score at 10 µM | actives 0.92% (n = 310,000);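 active means B-score of the integrated calcium signal more than 4 SD below the library mean, with starting fluorescence not abnormally high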;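 further: negative B-score means reduced calcium response which marks RGS4 activation or potentiation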
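Material: M3R-expressing HEK293 line, RGS4 induced by doxycycline | Schedule: Overnight RGS4 induction, 30 min dye load 37 °C, 20 min compound RT | Measured by: Fluo4 fluorescence kinetic imaging of calcium | Read-out: Integrated calcium ratio converted to B score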
RGS4 activ val: RGS4 activation, validation assay; HEK293 M3R/RGS4 inducible, carbachol calcium flux Fluo4; shares compounds with RGS4 act; inhibition, % at 10 µM; actives 89% (n = 1,100);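 active means inhibition above 3 SD of the buffer control wells, cut at about 41% in these data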;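 further: signal is the integrated peak-minus-minimum Fluo4 fluorescence over baseline ratio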
RGS4 act ctr: activity in cells without induced RGS4 expression. AID 602283. HEK293 M3R non-induced RGS4, Fluo4 calcium flux; after carbachol challenge at its EC90. actives 82% (n = 1,100). shares compounds with RGS4 act. inhibition, % at 10 µM;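 active means inhibition exceeding 3 SD of buffer-only control wells, cut at about 26% in these data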;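 further: percent drop in integrated peak-minus-baseline over baseline Fluo4 ratio after carbachol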
* marks the source's active call; other numbers are inactive results; i = inactive; . = not tested or not shown. Sampled rows, rich in hits. Any-hit rate of the full collection: about 3.5%.

SMILES	MrgX1 ag	MrgX1 allo act	MrgX1 antagonist	RGS4 inh	RGS4 act	RGS4 activ val	RGS4 act ctr
Cc1cccc(C(=O)NC(=S)NNC(=O)COc2ccc(Cl)cc2)c1	.	.	.	i	-11.2*	58.5*	49.8*
C=CCn1c(C)cc(-c2csc(NC(=O)CCc3nc4ccccc4c(=O)[nH]3)n2)c1C	i	i	i	i	-8.45*	68.5*	0.0
COC(=O)c1ccc(CN2CCC(CO)(Cc3ccccc3Cl)CC2)cc1	i	i	i	i	-7.76*	91.5*	59.8*
CN(CC/C=C1/c2ccccc2CSc2ccccc21)CCCO	i	i	i	i	-9.46*	91.0*	64.8*
COC(=O)c1ccc(C(=O)OC)c(NC(=O)CCC(=O)O)c1	i	i	i	i	i	.	.
Cc1ccc(C)c(-n2c3nc(=O)n(C)c(=O)c-3cc3ccccc32)c1	i	i	i	i	-11.6*	0.0	0.0
COc1ccc(/C=N/NC(=O)c2nnn(-c3nonc3N)c2-c2cccs2)cc1OC	i	i	i	i	i	.	.
CS(=O)(=O)c1ccccc1-c1nnc(NC(=O)c2ccc(S(=O)(=O)N3CCCC3)cc2)o1	i	i	i	i	i	.	.
Cc1ccsc1/C=N/NC(=O)c1nnn(-c2nonc2N)c1CSc1ccccc1	i	i	i	i	i	.	.
Cc1cc(OC(=O)c2ccccc2[N+](=O)[O-])c([N+](=O)[O-])c(=O)[nH]1	i	i	i	i	i	.	.
COc1ccc(-n2nc(C(=O)N(C)C)nc2-c2ccccc2)cc1	i	i	i	i	i	.	.
O=C(COc1ccccc1)Nc1ccccc1N1CCN(c2ccc(F)cc2)CC1	i	i	i	i	-9.1*	61.0*	0.0
O=C(NC1CCCCC1)C(c1ccc(F)cc1)N(Cc1ccccc1)C(=O)CN1C(=O)c2ccccc2S1(=O)=O (stereo not drawn)	i	i	i	i	i	.	.
CN1CCCC(OC(=O)c2cccc(Br)c2)C1 (stereo not drawn)	i	i	i	i	i	.	.
CCOC(=O)Cn1c(-c2ccccc2)cc(SC)c(C#N)c1=O	i	i	i	i	-9.25*	90.5*	79.3*
C=CC[C@]12C[C@@H](OC)C(=O)C=C1O[C@@H](c1ccc(OC)c(OC)c1)[C@H]2C	i	i	i	i	i	.	.
CN1CCN(CCC2Oc3cc([N+](=O)[O-])ccc3NC2=O)CC1 (stereo not drawn)	i	i	i	i	i	.	.
COc1cccc(C(=O)C2CCCN(Cc3cccc(-n4nc(C)cc4C)c3)C2)c1 (stereo not drawn)	i	i	i	i	-9.79*	93.0*	75.3*
Cc1csc(NC(=O)c2nn(C)c(C)c2[N+](=O)[O-])n1	i	i	i	i	i	.	.
O=C(OCCN1CCCCC1)C1(c2ccccc2)CCCC1	i	i	i	i	-9.98*	92.5*	92.3*
CCn1cc(C(=O)NC2CC(C)(C)Cc3c2cnn3-c2cccc(F)c2)cn1 (stereo not drawn)	i	i	i	i	i	.	.
Cc1ccc(/C=C/C(O)=C2/C(=O)N(C)C3(C)CC2c2ccccc2O3)cc1 (stereo not drawn)	i	i	i	i	-8.02*	73.0*	83.8*
CC(=O)Nc1ccc(CN2CCCC(C(=O)c3ccc(C(F)(F)F)cc3)C2)cc1 (stereo not drawn)	i	i	i	i	-10.3*	72.0*	83.8*
Cc1ccccc1NC(=O)c1cccc2nc3ccccc3nc12	i	i	i	i	-7.76*	86.0*	59.3*
O=C(NC(=S)N1CCN(C/C=C/c2ccccc2)CC1)c1ccc(Cl)nc1	i	i	i	i	i	.	.
SMILES	MrgX1 ag	MrgX1 allo act	MrgX1 antagonist	RGS4 inh	RGS4 act	RGS4 activ val	RGS4 act ctr
N#Cc1cc2c(nc1SCc1ccccc1)CCCCC2	i	i	i	i	-9.82*	81.5*	83.8*
Cc1ccc(S(=O)(=O)N2CCN(C(=O)C3CCCC3)CC2)cc1C	i	i	i	i	i	.	.
COc1ccc(/C=C/CN2CCC(CO)(Cc3ccccc3Cl)CC2)cc1	i	i	i	i	-9.73*	89.0*	39.8*
Cc1cccc(NC2=Nc3ccccc3N3C2=Nc2c(c(C)nn2-c2ccccc2)C3c2ccc(O)c(O)c2)c1 (stereo not drawn)	i	i	i	i	i	.	.
CCn1c(=NC(=O)c2cccc(N3C(=O)CCC3=O)c2)sc2c(C)ccc(OC)c21	i	i	i	i	-8.6*	68.0*	30.3*
CCC(C)Nc1nc(OC(C(F)(F)F)C(F)(F)F)nc(OC(C(F)(F)F)C(F)(F)F)n1 (stereo not drawn)	i	i	i	i	-7.88*	90.0*	52.8*
CCOc1cc(/C=C2/SC(=S)N(Cc3ccccc3)C2=O)ccc1O	i	i	i	i	i	.	.
CCCCCCCn1ccc(=N)cc1	i	i	i	i	-9.2*	69.0*	29.8*
Cc1cc(C(=O)NC2CCCN(Cc3ccc(Cl)cc3)C2)n(C)n1 (stereo not drawn)	i	i	i	i	i	.	.
CCOC(=O)c1ccc(NC(=S)NCCc2ccccc2)cc1	i	i	i	i	i	.	.
CCOC(=O)c1cc2cc(OCc3ccccc3)ccc2nc1C	i	i	i	i	-10.6*	78.0*	76.3*
O=S(=O)(Nc1nc2ccccc2[nH]1)c1ccccc1	i	i	i	i	-8.16*	91.0*	38.8*
COc1ccc(-c2csc(N3CCN(c4cc(C)nc5ccccc45)CC3)n2)cc1OC	i	i	i	i	-8.49*	92.5*	86.3*
COc1ccccc1C(=O)Nc1nnc(S(=O)(=O)N(C)Cc2ccccc2)s1	i	i	i	i	-8.88*	89.0*	51.8*
Cc1nc(N2CCN(c3ccccn3)CC2)c2c(C)c(C(=O)Nc3ccccc3F)sc2n1	i	i	i	i	-7.82*	93.5*	58.8*
COc1c(C(=O)Nc2ccc(Cc3ccncc3)cc2)ccc2ccccc12	i	i	i	i	-12.7*	92.0*	86.3*
Cc1ccc(C(=O)N/N=C/c2ccc(OC(=O)c3ccccc3Cl)cc2)cn1	i	i	i	i	i	.	.
Cc1nc(N2CCN(c3ccccn3)CC2)c2c(C)c(C(=O)Nc3ccc(F)cc3F)sc2n1	i	i	i	i	-8.96*	80.5*	26.8*

Screening results (PubChem BioAssay)
